Experimental data as given in the M2OR odorant receptor database.

Legend:
Details in all cases: stereoisomer not certain
UniProt Q8VGZ2 = target: T1, UniProt Q8VGZ2
T1 sequence (whole entry): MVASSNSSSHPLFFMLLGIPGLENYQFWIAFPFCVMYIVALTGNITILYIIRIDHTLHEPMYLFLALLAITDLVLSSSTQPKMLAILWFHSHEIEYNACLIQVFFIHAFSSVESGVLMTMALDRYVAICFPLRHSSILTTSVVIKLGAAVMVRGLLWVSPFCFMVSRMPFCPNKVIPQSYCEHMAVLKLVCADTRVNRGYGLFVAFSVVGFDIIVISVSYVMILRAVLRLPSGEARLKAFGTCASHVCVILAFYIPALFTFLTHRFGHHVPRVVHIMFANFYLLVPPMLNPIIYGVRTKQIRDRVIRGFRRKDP
Method in brief: (§1)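 Assay methods differ from source to source, frequently being transient luciferase assays in mammalian cell lines. For each receptor–molecule pair, the label responsive (active) applies when the original authors judged the measured signal statistically different from baseline, and non-responsive (inactive) applies otherwise.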

UniProt Q8VGZ7 = target: T2, UniProt Q8VGZ7
T2 sequence (whole entry): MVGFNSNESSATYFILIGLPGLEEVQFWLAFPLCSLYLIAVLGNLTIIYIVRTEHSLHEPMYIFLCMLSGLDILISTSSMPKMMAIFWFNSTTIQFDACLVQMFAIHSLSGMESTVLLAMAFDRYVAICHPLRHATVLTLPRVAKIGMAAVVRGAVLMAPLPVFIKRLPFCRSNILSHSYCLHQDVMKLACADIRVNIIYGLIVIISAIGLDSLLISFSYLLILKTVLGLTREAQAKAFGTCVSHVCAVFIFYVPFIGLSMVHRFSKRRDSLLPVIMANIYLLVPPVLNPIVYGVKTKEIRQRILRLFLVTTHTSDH
Method in brief: as §1

UniProt Q8VH16 = target: T3, UniProt Q8VH16
T3 sequence (whole entry): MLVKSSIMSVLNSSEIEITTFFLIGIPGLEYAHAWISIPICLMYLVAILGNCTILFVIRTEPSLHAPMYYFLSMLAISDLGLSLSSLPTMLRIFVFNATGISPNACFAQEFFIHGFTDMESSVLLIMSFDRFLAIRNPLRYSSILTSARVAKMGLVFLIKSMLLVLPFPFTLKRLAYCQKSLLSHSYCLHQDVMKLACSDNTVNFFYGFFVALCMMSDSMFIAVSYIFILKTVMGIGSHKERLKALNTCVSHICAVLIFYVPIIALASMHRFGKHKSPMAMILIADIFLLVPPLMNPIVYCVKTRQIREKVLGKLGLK
Method in brief: as §1

UniProt Q8VH20 = target: T4, UniProt Q8VH20
T4 sequence (whole entry): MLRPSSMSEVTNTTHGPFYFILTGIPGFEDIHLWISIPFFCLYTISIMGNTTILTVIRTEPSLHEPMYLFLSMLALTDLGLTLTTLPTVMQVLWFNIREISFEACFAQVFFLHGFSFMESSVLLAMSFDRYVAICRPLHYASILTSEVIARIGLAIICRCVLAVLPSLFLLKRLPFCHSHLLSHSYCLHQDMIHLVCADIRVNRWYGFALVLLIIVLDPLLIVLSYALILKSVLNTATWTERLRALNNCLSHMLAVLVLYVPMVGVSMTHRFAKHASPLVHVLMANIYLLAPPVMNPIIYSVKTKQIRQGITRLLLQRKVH
Method in brief: as §1

UniProt Q8VH21 = target: T5, UniProt Q8VH21
T5 sequence (whole entry): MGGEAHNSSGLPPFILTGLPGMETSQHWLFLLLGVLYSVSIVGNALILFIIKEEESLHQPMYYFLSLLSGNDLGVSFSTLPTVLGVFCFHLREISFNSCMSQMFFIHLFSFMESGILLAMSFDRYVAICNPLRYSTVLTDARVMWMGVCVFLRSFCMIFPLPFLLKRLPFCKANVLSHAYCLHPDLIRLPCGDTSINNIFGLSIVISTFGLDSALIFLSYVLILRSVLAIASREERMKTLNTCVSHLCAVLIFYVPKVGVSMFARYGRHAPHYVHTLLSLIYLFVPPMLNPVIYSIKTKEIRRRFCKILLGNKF
Method in brief: as §1

UniProt Q924H8 = target: T6, UniProt Q924H8
T6 sequence (whole entry): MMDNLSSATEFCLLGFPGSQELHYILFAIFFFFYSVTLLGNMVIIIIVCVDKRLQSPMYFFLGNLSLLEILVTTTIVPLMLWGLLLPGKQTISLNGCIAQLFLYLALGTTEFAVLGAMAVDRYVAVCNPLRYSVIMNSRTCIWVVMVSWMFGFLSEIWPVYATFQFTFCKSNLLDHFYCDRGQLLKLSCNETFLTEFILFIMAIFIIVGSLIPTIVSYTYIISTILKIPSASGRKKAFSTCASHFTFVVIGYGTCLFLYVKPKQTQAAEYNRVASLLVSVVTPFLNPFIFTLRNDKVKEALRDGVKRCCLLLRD
Method in brief: as §1

UniProt Q8VGX8 = target: T7, UniProt Q8VGX8
T7 sequence (whole entry): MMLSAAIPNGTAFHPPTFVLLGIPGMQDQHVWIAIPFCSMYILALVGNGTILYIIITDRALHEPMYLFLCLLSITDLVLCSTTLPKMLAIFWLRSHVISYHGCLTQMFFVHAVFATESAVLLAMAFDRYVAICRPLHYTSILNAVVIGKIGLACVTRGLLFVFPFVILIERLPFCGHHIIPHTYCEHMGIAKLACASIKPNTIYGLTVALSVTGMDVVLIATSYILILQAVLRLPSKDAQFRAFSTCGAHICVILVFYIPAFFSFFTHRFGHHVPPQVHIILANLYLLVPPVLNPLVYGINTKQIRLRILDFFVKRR
Method in brief: as §1

UniProt Q8VGY6 = target: T8, UniProt Q8VGY6
T8 sequence (whole entry): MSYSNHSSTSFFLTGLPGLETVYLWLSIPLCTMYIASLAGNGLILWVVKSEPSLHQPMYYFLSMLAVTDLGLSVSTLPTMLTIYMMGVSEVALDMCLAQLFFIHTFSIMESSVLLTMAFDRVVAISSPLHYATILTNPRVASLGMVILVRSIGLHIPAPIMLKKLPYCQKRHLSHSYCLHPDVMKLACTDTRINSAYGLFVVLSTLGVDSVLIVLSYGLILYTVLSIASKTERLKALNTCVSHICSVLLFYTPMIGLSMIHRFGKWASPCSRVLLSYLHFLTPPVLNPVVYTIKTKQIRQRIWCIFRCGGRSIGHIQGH
Method in brief: as §1

UniProt Q8VH10 = target: T9, UniProt Q8VH10
T9 sequence (whole entry): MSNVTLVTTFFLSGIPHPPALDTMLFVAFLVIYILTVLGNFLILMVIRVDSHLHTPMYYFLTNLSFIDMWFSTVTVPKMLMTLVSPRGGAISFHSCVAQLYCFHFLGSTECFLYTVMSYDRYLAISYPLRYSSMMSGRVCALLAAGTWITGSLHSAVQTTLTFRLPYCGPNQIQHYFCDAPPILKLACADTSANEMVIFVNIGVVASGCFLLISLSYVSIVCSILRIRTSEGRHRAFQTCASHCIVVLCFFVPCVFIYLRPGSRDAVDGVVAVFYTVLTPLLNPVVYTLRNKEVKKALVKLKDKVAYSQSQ
Method in brief: as §1

UniProt Q8VH18 = target: T10, UniProt Q8VH18
T10 sequence (whole entry): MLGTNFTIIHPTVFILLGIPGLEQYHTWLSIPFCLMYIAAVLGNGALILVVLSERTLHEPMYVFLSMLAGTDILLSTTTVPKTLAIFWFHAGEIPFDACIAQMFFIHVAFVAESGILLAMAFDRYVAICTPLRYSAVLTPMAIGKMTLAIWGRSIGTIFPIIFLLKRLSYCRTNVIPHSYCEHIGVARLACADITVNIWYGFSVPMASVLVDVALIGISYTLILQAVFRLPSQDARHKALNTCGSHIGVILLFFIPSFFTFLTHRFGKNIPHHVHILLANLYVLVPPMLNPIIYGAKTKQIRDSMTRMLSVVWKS
Method in brief: as §1

UniProt Q924X8 = target: T11, UniProt Q924X8
T11 sequence (whole entry): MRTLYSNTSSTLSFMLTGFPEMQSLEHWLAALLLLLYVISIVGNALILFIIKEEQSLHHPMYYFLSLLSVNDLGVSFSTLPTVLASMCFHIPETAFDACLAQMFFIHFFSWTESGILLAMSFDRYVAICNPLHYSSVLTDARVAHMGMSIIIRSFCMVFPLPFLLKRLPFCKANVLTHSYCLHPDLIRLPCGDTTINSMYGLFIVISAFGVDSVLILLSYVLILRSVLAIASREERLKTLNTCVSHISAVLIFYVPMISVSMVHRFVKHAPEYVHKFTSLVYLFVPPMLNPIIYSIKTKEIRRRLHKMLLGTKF
Method in brief: as §1

UniProt Q99NH4 = target: T12, UniProt Q99NH4
T12 sequence (whole entry): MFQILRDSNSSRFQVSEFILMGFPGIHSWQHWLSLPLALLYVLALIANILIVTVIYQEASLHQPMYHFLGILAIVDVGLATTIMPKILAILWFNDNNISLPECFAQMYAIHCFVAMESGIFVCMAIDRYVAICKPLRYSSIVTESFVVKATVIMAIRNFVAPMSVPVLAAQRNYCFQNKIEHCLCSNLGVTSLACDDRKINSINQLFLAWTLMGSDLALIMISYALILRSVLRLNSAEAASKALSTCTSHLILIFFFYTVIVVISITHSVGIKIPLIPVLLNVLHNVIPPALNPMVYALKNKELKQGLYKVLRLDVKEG
Method in brief: as §1

UniProt Q9EPN9 = target: T13, UniProt Q9EPN9
T13 sequence (whole entry): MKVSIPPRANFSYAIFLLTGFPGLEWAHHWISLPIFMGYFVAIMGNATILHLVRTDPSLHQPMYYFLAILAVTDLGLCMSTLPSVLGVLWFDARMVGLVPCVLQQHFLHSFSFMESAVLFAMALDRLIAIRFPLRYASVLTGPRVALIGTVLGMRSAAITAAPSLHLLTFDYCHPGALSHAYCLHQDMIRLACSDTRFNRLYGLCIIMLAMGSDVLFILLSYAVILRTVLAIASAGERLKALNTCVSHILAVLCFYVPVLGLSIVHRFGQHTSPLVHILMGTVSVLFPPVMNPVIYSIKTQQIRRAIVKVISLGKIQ
Method in brief: as §1

UniProt Q9R0K2 = target: UniProt Q9R0K2
Chain of UniProt Q9R0K2 (Q9R0K2 as listed by the source): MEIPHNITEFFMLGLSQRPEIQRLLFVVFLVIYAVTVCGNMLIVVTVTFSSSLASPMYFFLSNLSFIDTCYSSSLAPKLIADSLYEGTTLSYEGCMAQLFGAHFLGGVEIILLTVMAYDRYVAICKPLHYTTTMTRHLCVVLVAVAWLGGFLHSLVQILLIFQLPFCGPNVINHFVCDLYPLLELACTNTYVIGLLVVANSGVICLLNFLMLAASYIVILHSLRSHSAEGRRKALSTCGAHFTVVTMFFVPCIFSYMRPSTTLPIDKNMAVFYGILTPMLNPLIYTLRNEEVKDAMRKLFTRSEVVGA
Method in brief: as §1

UniProt Q9WU86 = target: T14, UniProt Q9WU86
T14 sequence (whole entry): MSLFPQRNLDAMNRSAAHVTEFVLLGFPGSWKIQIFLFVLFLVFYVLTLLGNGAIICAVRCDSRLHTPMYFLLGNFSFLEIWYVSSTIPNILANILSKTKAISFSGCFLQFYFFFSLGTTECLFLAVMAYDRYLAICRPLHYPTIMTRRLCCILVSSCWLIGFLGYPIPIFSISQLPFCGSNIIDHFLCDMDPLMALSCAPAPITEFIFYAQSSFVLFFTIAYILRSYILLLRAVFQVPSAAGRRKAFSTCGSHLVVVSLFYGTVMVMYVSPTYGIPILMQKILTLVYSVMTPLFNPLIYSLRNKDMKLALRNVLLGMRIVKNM
Method in brief: as §1

UniProt Q9WU94 = target: T15, UniProt Q9WU94
T15 sequence (whole entry): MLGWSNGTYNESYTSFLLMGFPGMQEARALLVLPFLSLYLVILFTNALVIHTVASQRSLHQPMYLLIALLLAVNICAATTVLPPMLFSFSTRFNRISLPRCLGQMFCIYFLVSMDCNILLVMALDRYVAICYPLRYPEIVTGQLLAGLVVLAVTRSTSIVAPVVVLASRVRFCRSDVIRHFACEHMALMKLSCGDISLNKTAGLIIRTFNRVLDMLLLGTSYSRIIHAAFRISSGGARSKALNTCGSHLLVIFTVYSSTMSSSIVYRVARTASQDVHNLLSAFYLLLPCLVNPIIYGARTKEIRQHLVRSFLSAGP
Method in brief: as §1

UniProt Q9WVD7 = target: T16, UniProt Q9WVD7
T16 sequence (whole entry): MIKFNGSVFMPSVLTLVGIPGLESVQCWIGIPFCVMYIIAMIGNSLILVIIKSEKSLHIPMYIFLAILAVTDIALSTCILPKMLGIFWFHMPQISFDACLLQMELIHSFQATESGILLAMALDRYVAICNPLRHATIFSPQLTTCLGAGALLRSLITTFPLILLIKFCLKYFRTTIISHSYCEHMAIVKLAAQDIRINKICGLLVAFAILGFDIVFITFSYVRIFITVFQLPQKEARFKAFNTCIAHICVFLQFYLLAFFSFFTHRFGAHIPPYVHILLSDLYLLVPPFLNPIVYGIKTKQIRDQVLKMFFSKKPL
Method in brief: as §1

Measured: odorant receptor agonist call

Cc1ccccc1OC(=O)C(C)C
inactive: UniProt Q8VGZ2 | UniProt Q8VGZ7 | UniProt Q8VH16 | UniProt Q8VH20 | UniProt Q8VH21 | UniProt Q924H8

CCCCCCCC(=O)[O-].[H+]
active: UniProt Q8VGX8 | UniProt Q8VGZ2 | UniProt Q8VH18 | UniProt Q8VH20 | UniProt Q99NH4 | UniProt Q9WVD7
not listed: UniProt Q8VH16 | UniProt Q8VH21 | UniProt Q924H8
inactive: all other assays above

CCCCCCCCOC=O
inactive: UniProt Q8VGZ2 | UniProt Q8VGZ7 | UniProt Q8VH16 | UniProt Q8VH20 | UniProt Q8VH21 | UniProt Q924H8

C=C(C)C1CCC(C)C(O)C1 (configuration not stated)
inactive: UniProt Q8VGZ2 | UniProt Q8VGZ7 | UniProt Q8VH16 | UniProt Q8VH20 | UniProt Q8VH21 | UniProt Q924H8
